Source: the RNAGym collection of RNA variant scans (doi:10.1038/s41586-018-0170-7)

B1: tRNA (parent)
chain: GUUCCGUUGGCGUAAUGGUAACGCGUCUCCCUCCUAAGGAGAAGACUGCGGGUUCGAGUCCCGUACGGAACG

Variants of: B1
Experiment: yeast fitness, log relative to wild type (ln ratio); higher = fitter; tRNA-Arg(CCU), competitive growth, 37 C, 1 M NaCl
Method in brief: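 In BY4742 missing the chromosomal gene, a combinatorial tRNA-Arg(CCU) variant library was maintained on a HIS3 centromeric plasmid. Selection ran ~6.5 generations (~26.5 h) in SC-HIS 1M NaCl at 37 °C, following 4 generations in SC-HIS at 30 °C, with three outputs per input and variant counts by 125 bp paired-end Illumina sequencing. Fitness is the natural log of a genotype's generations relative to the wild type's, with generations taken as inverse-variance-weighted, OD-scaled log2 output/input frequency.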
For G1A U2C C46U C66U A69G A70G C71U, the “yeast fitness (ln)” value was -0.0168. For G6A C27U C46U A70G, the “yeast fitness (ln)” value was -0.132. With G1A U2G G6A C27U C66A A69G A70G C71U the “yeast fitness (ln)” value was -0.353. With G1A U2C A43C C46U A70G C71U the “yeast fitness (ln)” value was -0.00628. In the case of G1A G6A C27U C46U A69G A70G C71U, the “yeast fitness (ln)” value is reported as -0.316. With U2G C46U C66A A70U the “yeast fitness (ln)” value was -0.0904. With G1A U2C G6A C27U A70U the “yeast fitness (ln)” value was -0.0756. For G1A C27U C46U C66A A70U C71U, the “yeast fitness (ln)” value was -0.208. With C27U C66U the “yeast fitness (ln)” value was -0.134. In the case of G1A U2G A70G, the “yeast fitness (ln)” value is reported as -0.0928. In the case of G1A U2G G6U C46U C66A C71U, the “yeast fitness (ln)” value is reported as -0.179. With G1A U2C G6A C27U C46U C66U A70G C71U the “yeast fitness (ln)” value was -0.00474. In the case of U2C G6A C46U A70G C71U, the “yeast fitness (ln)” value is reported as -0.0308. With G1A C46U C66U A69G A70U the “yeast fitness (ln)” value was -0.162. In the case of G1A U2C C27U A43C C46U C66U A70U C71U, the “yeast fitness (ln)” value is reported as -0.297. In the case of G1A G6A A43C C46U, the “yeast fitness (ln)” value is reported as -0.0957. With G1A U2G G6U A69G A70U C71U the “yeast fitness (ln)” value was -0.255. In the case of G1A U2G C66A A70G C71U, the “yeast fitness (ln)” value is reported as -0.191. In the case of G1A U2C G6A C27U C66U A70G, the “yeast fitness (ln)” value is reported as -0.128. For G1A G6U C27U C46U A69G C71U, the “yeast fitness (ln)” value was -0.291. For U2G G6A C27U C71U, the “yeast fitness (ln)” value was -0.156. For A43C C66A A70U, the “yeast fitness (ln)” value was -0.0764. With G1A U2C G6U A43C C46U C66A C71U the “yeast fitness (ln)” value was -0.3. For U2C G6U A43C C46U A70G C71U, the “yeast fitness (ln)” value was -0.278. In the case of G1A U2G G6A C27U C46U A69G A70G C71U, the “yeast fitness (ln)” value is reported as -0.332. For U2G G6U C66U A70U C71U, the “yeast fitness (ln)” value was -0.303. In the case of G6U C27U A43C C46U C66U A69G A70U C71U, the “yeast fitness (ln)” value is reported as -0.535. With U2G G6U C66U the “yeast fitness (ln)” value was -0.0894. For U2C G6U C27U C46U C71U, the “yeast fitness (ln)” value was -0.235. For G6U C27U A43C C66A A69G A70G, the “yeast fitness (ln)” value was -0.453. For G6A A43C C46U C66U A70G, the “yeast fitness (ln)” value was -0.0403. For U2G C27U A43C C46U A69G A70G, the “yeast fitness (ln)” value was -0.114. In the case of C46U C66A A69G A70U, the “yeast fitness (ln)” value is reported as -0.0373. In the case of G1A U2G G6A A43C C46U C71U, the “yeast fitness (ln)” value is reported as -0.23. With U2C G6A C27U A43C C66U A69G A70U C71U the “yeast fitness (ln)” value was -0.351. In the case of U2C G6U C27U A43C C66A, the “yeast fitness (ln)” value is reported as -0.104. With G6A C66U A70G C71U the “yeast fitness (ln)” value was -0.358. With U2G G6A A43C C46U C66A A70G C71U the “yeast fitness (ln)” value was -0.139. In the case of U2C G6A C46U A70U C71U, the “yeast fitness (ln)” value is reported as -0.0461. With U2C C27U A43C C66U C71U the “yeast fitness (ln)” value was -0.311. In the case of U2C C27U A43C C46U C66A A69G A70U, the “yeast fitness (ln)” value is reported as -0.263. With U2G G6U A43C C66U C71U the “yeast fitness (ln)” value was -0.405. In the case of G6U C66U A70G, the “yeast fitness (ln)” value is reported as -0.383. With C27U A43C C66A A70G C71U the “yeast fitness (ln)” value was -0.234. With U2C C27U C46U A70U C71U the “yeast fitness (ln)” value was -0.09. With G1A U2C G6U A43C C46U the “yeast fitness (ln)” value was 0.0223. For U2G G6A A43C C46U C66A C71U, the “yeast fitness (ln)” value was -0.153. For G1A G6U C27U C66U A70U, the “yeast fitness (ln)” value was -0.274. In the case of G1A G6U C27U A43C C46U A70G C71U, the “yeast fitness (ln)” value is reported as -0.321. With U2C G6A A43C C46U A70U the “yeast fitness (ln)” value was -0.0234. With G6U C27U A43C A70G C71U the “yeast fitness (ln)” value was -0.348. In the case of U2G G6A C27U C46U C66A A70G C71U, the “yeast fitness (ln)” value is reported as -0.221. For G1A U2G G6U C27U C46U A69G A70G C71U, the “yeast fitness (ln)” value was -0.35. With U2G G6U C27U C46U C66U C71U the “yeast fitness (ln)” value was -0.246. With U2C G6A C27U A69G A70G the “yeast fitness (ln)” value was -0.252. With U2G G6A C46U A69G C71U the “yeast fitness (ln)” value was -0.124. In the case of U2C A43C C66A A70G C71U, the “yeast fitness (ln)” value is reported as -0.11. For G1A G6A C66A A69G A70G C71U, the “yeast fitness (ln)” value was -0.194. In the case of U2C G6U C46U C71U, the “yeast fitness (ln)” value is reported as -0.0792. For U2C A69G A70G, the “yeast fitness (ln)” value was -0.0175. For U2C G6U A43C C66U A69G A70U C71U, the “yeast fitness (ln)” value was -0.479. For G1A G6A A43C C46U A70U, the “yeast fitness (ln)” value was -0.206. In the case of U2C C46U C66U A69G, the “yeast fitness (ln)” value is reported as -0.224. In the case of U2C A43C C46U C66A, the “yeast fitness (ln)” value is reported as 0.0909. In the case of U2C A43C C46U C66U, the “yeast fitness (ln)” value is reported as -0.0687. For U2C A43C C46U C66U A69G A70G, the “yeast fitness (ln)” value was -0.0788. With C27U C66A A70U the “yeast fitness (ln)” value was -0.0748. With G6U C27U C66A A70U the “yeast fitness (ln)” value was -0.17. With G6U A70U C71U the “yeast fitness (ln)” value was -0.14. With U2G G6A A43C C46U C66U A69G A70U C71U the “yeast fitness (ln)” value was -0.379. With G1A U2G G6U C27U A43C C66U A69G A70U C71U the “yeast fitness (ln)” value was -0.54. With G1A U2C C66A A70U the “yeast fitness (ln)” value was -0.0191. In the case of G1A U2C C46U C66U C71U, the “yeast fitness (ln)” value is reported as -0.119. For G1A U2G G6U A69G A70G C71U, the “yeast fitness (ln)” value was -0.427. In the case of G1A G6U C27U C46U A70U, the “yeast fitness (ln)” value is reported as -0.274. With G6U C27U A43C C46U C66A A69G A70U C71U the “yeast fitness (ln)” value was -0.611. In the case of G6A C27U C46U C66A, the “yeast fitness (ln)” value is reported as -0.126. With U2G C27U C46U C66A A69G A70G C71U the “yeast fitness (ln)” value was -0.184. With U2G G6A C27U A43C C46U C66U C71U the “yeast fitness (ln)” value was -0.282. With G1A U2G C27U C46U C66U C71U the “yeast fitness (ln)” value was -0.21. For G1A G6U A43C A69G C71U, the “yeast fitness (ln)” value was -0.28. In the case of U2G G6A C71U, the “yeast fitness (ln)” value is reported as -0.0566. For U2C G6A C27U C46U, the “yeast fitness (ln)” value was -0.0382.
